# INS-1E rescue = protection of INS-1E cells from cytokine death, primary screen, ATP luminescence, single point; INS-1E cytokine-induced death, 48 h; normalised: neutral wells 0, positive control 100; protection from cytokine-induced ATP loss, % at 10 µM; 20,000 compounds, 0.1% hits; AID 488910, 2010;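 active = mean replicate protection from cytokine-induced ATP loss at least 50% and at least 75% of replicates each reaching 50%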
#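 Test system: INS-1E rat cells | Quantity: 8000 cells per well | Medium: Phenol-red-free RPMI with 5% fetal bovine serum | Reagent: Cytokine cocktail of IFN-γ, TNF-α and IL-1β | Doses: One compound concentration, pin transfer | Timing: 48 h co-treatment, 10 min post-lysis read | Technique: Luminescent ATP assay (CellTiter-Glo)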
# A1 apoptosis 2 = A1 inhibitors via caspase activation, primary screen, cell-based, luminescence, HTS, two replicates. MEF A1-2A-BIM cells, caspase-Glo luminescence, 3 h; percent of clofoctol response, DMSO zero. caspase activation, % (test concentration not listed). 24,000 tested, under 10 active. AID 2465, 2010; in the data active = caspase activation above about 5.9%
#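 Evaluation: Caspase-3/7 activity from luminescence increase | Assay system: A1-2A-BIM mouse embryonic fibroblasts | Quantity: 2500 MEF cells/well | Medium: RPMI-1640 plus 10% FBS | Detection: Caspase-Glo 3/7 luminescence, 1 h at room temperature | Dosing: 50 nL compound per well, pinned | Timing: Cells settled overnight, compound exposure 3 h at 37 °C, 5% CO2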
# T cruzi HTS = inhibitors of intracellular Trypanosoma cruzi, primary screen, cell-based, plate reader, single point, set 2 | activity score (inhibition), % at 5.01 µM | intracellular Trypanosoma cruzi in host cells | 22,000 compounds, 4.9% hits | AID 651903, 2012; in the data active = activity score above about 55%;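 note: parasites and compound incubated about four days before reading; 0% = median of neutral control wells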
# * marks the source's active call; other numbers are inactive results; . = no result given. Shown is part of a subset that was picked to be rich in hits.
SMILES,INS-1E rescue,A1 apoptosis 2,T cruzi HTS
CC1(C)COC(CCC/C=N/NC(=O)CCCCC(=O)NO)OC1,9,1,-12
COc1cc(Br)c(/C=N/NC(=O)CCCCCCC(=O)O)cc1OC,5,0,-20
C[C@H](CO)N1C[C@H](C)[C@@H](CN(C)Cc2ccc(C(=O)Nc3ccccc3N)cc2)Oc2ccc(NS(=O)(=O)c3ccccc3)cc2CC1=O,.,1,.
C=C(C)[C@@H]1CC=C(/C=N/NC(=O)c2ccccc2O)CC1,-22,-7,-22
COc1ccc(NC(=O)Nc2cccc3c2O[C@H](CN(C)Cc2ccc(C(=O)Nc4ccccc4N)cc2)[C@@H](C)CN([C@H](C)CO)C3=O)cc1,9,.,37
COc1ccc(C#Cc2ccc3c(c2)[C@]2(C(=O)N3)[C@H](C(N)=O)[C@H]3C(=O)O[C@H](c4ccccc4)[C@H](c4ccccc4)N3[C@@H]2c2ccccc2OCCO)cc1,.,-1,.
[N-]=[N+]=NC[C@H](Cc1ccccc1)NC(=O)c1ccccc1,.,-1,.
C[C@H](CO)N1C[C@H](C)[C@H](CN(C)Cc2ccc3c(c2)OCO3)Oc2ccc(NC(=O)NC3CCCCC3)cc2C1=O,.,0,56*
C[C@H]1CN([C@@H](C)CO)C(=O)Cc2cc(NS(=O)(=O)c3ccccc3)ccc2O[C@H]1CN(C)Cc1ccc(Oc2ccccc2)cc1,-56,-1,39
C[C@H](CO)N1C[C@H](C)[C@H](CN(C)Cc2ccc(Oc3ccccc3)cc2)Oc2c(NC(=O)c3ccncc3)cccc2C1=O,-11,0,60*
O=C(O)CCCCCC(=O)N/N=C/c1cc(Br)ccc1O,-2,0,-28
C[C@H](CO)N1C[C@H](C)[C@H](CN(C)CC2CCCCC2)Oc2ccc(NC(=O)Nc3cccc4ccccc34)cc2CC1=O,4,.,61*
C[C@H]1CN([C@@H](C)CO)C(=O)c2cccc(NC(=O)Nc3ccc(C(F)(F)F)cc3)c2O[C@H]1CN(C)Cc1ccc(Oc2ccccc2)cc1,-77,-2,69*
C[C@@H]1CN([C@@H](C)CO)C(=O)Cc2cc(NC(=O)Nc3ccc4c(c3)OCO4)ccc2O[C@@H]1CN(C)Cc1ccc(Oc2ccccc2)cc1,-22,.,65*
[N-]=[N+]=Nc1ccccc1C[C@@]1(C(=O)NCC(O)CO)N=C(c2ccc(OCCCO)cc2)O[C@@H]1c1ccccc1 (stereo not given in full),.,-1,.
COC(=O)C(CC#Cc1ccc2c(c1)[C@]1(C(=O)N2)[C@H](C(=O)NC[C@H](O)c2ccccc2)[C@H]2C(=O)O[C@H](c3ccccc3)[C@H](c3ccccc3)N2[C@@H]1c1ccc(O)cc1)C(=O)OC,.,1,.
C[C@@H]1CN([C@H](C)CO)C(=O)c2cccc(NC(=O)CCCCCC(=O)Nc3ccccc3N)c2O[C@H]1CN(C)Cc1ccccc1,.,-1,.
O=C(CCCCC(=O)N/N=C/c1ccc(-c2ccccc2)c(F)c1)NO,60*,.,20
C[C@@H]1CN([C@H](C)CO)C(=O)Cc2cc(NC(=O)Cc3ccccc3)ccc2O[C@H]1CN(C)Cc1ccc2c(c1)OCO2,3,.,34
COc1ccccc1CN1C(=O)c2ccccc2[C@@]2(Cc3ccccc3N(CCCN(C)C)C2=O)[C@@H]1c1ccc(CO)cc1,.,-1,.
C[C@@H]1CCCCO[C@@H](CN(C)Cc2ccc(Cl)c(Cl)c2)[C@@H](C)CN([C@H](C)CO)C(=O)c2cc(NC(=O)CCC(F)(F)F)ccc2O1,-32,.,63*
COc1ccc(/C=N/NC(=O)CCCCCCC(=O)Nc2ccccc2O)c(O)c1,-6,.,26
C[C@H]1CN([C@@H](C)CO)C(=O)c2cccc(NC(=O)Nc3ccc(C(F)(F)F)cc3)c2O[C@@H]1CN(C)Cc1ccc(Oc2ccccc2)cc1,-34,1,30
C[C@H]1CN([C@@H](C)CO)C(=O)c2cccc(NC(=O)CCCCCC(=O)Nc3ccccc3N)c2O[C@@H]1CN(C)Cc1ccc2c(c1)OCO2,19,.,72*
C[C@H](CO)N1C[C@H](C)[C@@H](CN(C)C)Oc2ccc(NS(=O)(=O)c3ccc(F)cc3)cc2C1=O,2,-1,-21
SMILES,INS-1E rescue,A1 apoptosis 2,T cruzi HTS
O=C(NO)c1cccc(C(=O)N/N=C/c2ccccc2C(=O)O)c1,-11,-5,-5
C[C@@H]1CCCCO[C@@H](CN(C)Cc2ccc(C(=O)Nc3ccccc3N)cc2)[C@@H](C)CN([C@H](C)CO)C(=O)c2cc(NS(=O)(=O)c3ccccc3)ccc2O1,2,0,46
C[C@H](CO)N1C[C@H](C)[C@@H](CN(C)Cc2ccc(C(F)(F)F)cc2)Oc2ccc(NC(=O)Nc3ccc(F)cc3)cc2C1=O,-62,0,12
O=C1O[C@@H](c2ccccc2)[C@@H](c2ccccc2)N2[C@@H](c3ccc(OCCO)cc3)[C@]3(C(=O)Nc4ccc(C#CCCO)cc43)[C@@H](C(=O)NC[C@H](O)c3ccccc3)[C@H]12,.,0,.
C[C@@H]1CN([C@H](C)CO)C(=O)c2cccc(NC(=O)c3ccncc3)c2O[C@H]1CN(C)Cc1ccncc1,4,1,-16
CC(C)=CCC[C@H](C)C/C=N/NC(=O)CCCCCCC(=O)Nc1ccccc1O,6,-2,4
COc1ccc(CN(C)C[C@@H]2Oc3ccc(NC(=O)Nc4ccc(C(F)(F)F)cc4)cc3CC(=O)N([C@@H](C)CO)C[C@@H]2C)cc1,-25,-1,4
C[C@@H]1CN([C@@H](C)CO)C(=O)c2cc(NS(=O)(=O)c3ccc(Cl)cc3)ccc2O[C@@H]1CN(C)Cc1ccc(Cl)c(Cl)c1,-15,0,58*
Cc1ccc(S(=O)(=O)Nc2ccc3c(c2)CC(=O)N([C@H](C)CO)C[C@H](C)[C@H](CN(C)Cc2ccc4c(c2)OCO4)O3)cc1,-13,2,20
O=C(CCCCCC(=O)N/N=C/c1ccc(O)c2ccccc12)NO,57*,0,5
C[C@H](CO)N1C[C@H](C)[C@H](CN(C)C(=O)Nc2ccc(C(F)(F)F)cc2)Oc2c(NC(=O)NC3CCCCC3)cccc2C1=O,-26,1,75*
C[C@H](CO)N1C[C@H](C)[C@H](CN(C)C(=O)NC2CCCC2)Oc2ncc(-c3cc4ccccc4o3)cc2C1=O,.,-1,32
Cc1ccc(/C=N/NC(=O)c2cccc(C(=O)NO)c2)o1,-2,-1,-9
C[C@@H]1CN([C@H](C)CO)C(=O)c2cccc(N(C)C)c2O[C@H]1CN(C)Cc1ccc(Oc2ccccc2)cc1,-40,0,70*
C[C@H](CO)N1C[C@H](C)[C@H](CN(C)Cc2ccc(C(=O)Nc3ccccc3N)cc2)Oc2ccc(NC(=O)Nc3ccc(F)cc3)cc2CC1=O,31,.,66*
O=C(CCCCCCC(=O)Nc1ccccc1O)N/N=C/[C@H](O)[C@@H](O)[C@H](O)[C@H](O)CO[C@H]1O[C@H](CO)[C@H](O)[C@H](O)[C@H]1O,-8,.,2
